Key:
[1] = Stability in rat liver microsomes assessed as parent compound remaining after 30 mins; format: ADME, microsome; details: read-out: Stability
Outline: (§1)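 Incubated in vitro with mouse, rat or human liver microsomes for 30 minutes. Result expressed as percent of parent compound remaining.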

[2] = molecular target: Bromodomain-containing protein 7 (Homo sapiens) (UniProt Q9NPI1); test: Inhibition of human partial length BRD7 (L125 to R254 residues) expressed in mammalian expression system assessed as residual activity at 500 nM relative to control by BROMOscan assay
[3] = Cell cycle arrest in human TY82 cells assessed as accumulation at sub-G1 phase at 10 uM after 24 hrs by DAPI staining based assay (reference value: 6%); format: functional
[4] = molecular target: Bromodomain adjacent to zinc finger domain protein 2A (Homo sapiens) (UniProt Q9UIF9); test: Inhibition of human partial length BAZ2A (M1792 to L1905 residues) expressed in bacterial expression system assessed as residual activity at 500 nM relative to control by BROMOscan assay
[5] = Cell cycle arrest in human TY82 cells assessed as accumulation at sub-G1 phase at 1 uM after 24 hrs by DAPI staining based assay (reference value: 6%); format: functional
[6] = molecular target: T1, Bromodomain-containing protein 4 (Homo sapiens, UniProt O60885); test: Inhibition of human partial length BRD4 BD1 (N44 to E168 residues) expressed in bacterial expression system assessed as residual activity at 500 nM relative to control by BROMOscan assay
[7] = molecular target: Bromodomain-containing protein 1 (Homo sapiens) (UniProt O95696); test: Inhibition of human partial length BRD1 (E556 to A688 residues) expressed in bacterial expression system assessed as residual activity at 500 nM relative to control by BROMOscan assay
[8] = molecular target: ATPase family AAA domain-containing protein 2B (Homo sapiens) (UniProt Q9ULI0); test: Inhibition of human partial length ATAD2B (Q955 to R1082 residues) expressed in bacterial expression system assessed as residual activity at 500 nM relative to control by BROMOscan assay
[9] = molecular target: Bromodomain testis-specific protein (Homo sapiens) (UniProt Q58F21); test: Inhibition of human partial length BRDT BD1 (N21 to E137 residues) expressed in bacterial expression system assessed as residual activity at 500 nM relative to control by BROMOscan assay
[10] = Cell cycle arrest in human TY82 cells assessed as accumulation at G1 phase at 3 uM after 24 hrs by DAPI staining based assay (reference value: 73%); format: functional
[11] = molecular target: Bromodomain-containing protein 2 (Homo sapiens) (UniProt P25440); test: Inhibition of human partial length BRD2 BD2 (E348 to D455 residues) expressed in bacterial expression system assessed as residual activity at 500 nM relative to control by BROMOscan assay
[12] = molecular target: Bromodomain-containing protein 3 (Homo sapiens) (UniProt Q15059); test: Inhibition of human partial length BRD3 BD2 (G306 to P416 residues) expressed in bacterial expression system assessed as residual activity at 500 nM relative to control by BROMOscan assay
Rattus norvegicus [13] = test: Half life in rat at 20 mg/kg, po; format: ADME, organism-based; details: in vivo
Outline: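 Rat pharmacokinetics with single intravenous (2 mg/kg) or oral (5 or 20 mg/kg) dosing. Terminal half-life is reported in hours.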

[14] = molecular target: Bromodomain and PHD finger-containing protein 3 (Homo sapiens) (UniProt Q9ULD4); test: Inhibition of human partial length BRPF3 (E588 to G701 residues) expressed in bacterial expression system assessed as residual activity at 500 nM relative to control by BROMOscan assay
[15] = molecular target: Transcription initiation factor TFIID subunit 1-like (Homo sapiens) (UniProt Q8IZX4); test: Inhibition of human partial length TAF1L BD2 (Q1523 to D1654 residues) expressed in bacterial expression system assessed as residual activity at 500 nM relative to control by BROMOscan assay
[16] = molecular target: T1, Bromodomain-containing protein 4; test: Inhibition of BRD4 in human TY82 cells assessed as decrease in c-MYC expression level after 24 hrs by Western blot analysis; format: cell-based
Outline: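 Ty-82 cells at 70% confluency were treated with varying compound concentrations for 24 h. Samples were run on 12% SDS-PAGE and transferred to nitrocellulose. Membranes were blocked in PBS/1% BSA/0.1% Tween 20 for 1 h, probed with c-MYC antibodies, and detected by chemiluminescence.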

Rattus norvegicus [17] = test: Cmax in rat at 20 mg/kg, po; format: ADME, organism-based; design: dose 20 mg/kg, route oral; details: in vivo
Outline: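 Peak plasma level after single oral dosing in rat at 5 or 20 mg/kg. Cmax is given in mg/mL as printed, with Tmax in hours.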

[18] = Cell cycle arrest in human TY82 cells assessed as accumulation at S phase at 10 uM after 24 hrs by DAPI staining based assay (reference value: 11%); format: functional
[19] = molecular target: Protein polybromo-1 (Homo sapiens) (UniProt Q86U86); test: Inhibition of human partial length PBRM1 BD5 (S645 to D766 residues) expressed in bacterial expression system assessed as residual activity at 500 nM relative to control by BROMOscan assay
[20] = molecular target: Chromatin remodeling regulator CECR2 (Homo sapiens) (UniProt Q9BXF3); test: Inhibition of human partial length CECR2 (P423 to D543 residues) expressed in bacterial expression system assessed as residual activity at 500 nM relative to control by BROMOscan assay
[21] = Cell cycle arrest in human TY82 cells assessed as accumulation at G1 phase at 10 uM after 24 hrs by DAPI staining based assay (reference value: 73%); format: functional
[22] = molecular target: T1, Bromodomain-containing protein 4; test: Binding affinity to BRD4 BD1 (unknown origin)
[23] = molecular target: Bromodomain adjacent to zinc finger domain protein 2B (Homo sapiens) (UniProt Q9UIF8); test: Inhibition of human partial length BAZ2B (S2054 to S2168 residues) expressed in bacterial expression system assessed as residual activity at 500 nM relative to control by BROMOscan assay
[24] = Antiproliferative activity against human TY82 cells; format: functional, cell-based
[25] = Stability in human liver microsomes assessed as parent compound remaining after 30 mins; format: ADME, microsome; details: read-out: Stability; outline: as §1
[26] = molecular target: Bromodomain-containing protein 9 (Homo sapiens) (UniProt Q9H8M2); test: Inhibition of human partial length BRD9 (R130 to V259 residues) expressed in bacterial expression system assessed as residual activity at 500 nM relative to control by BROMOscan assay
[27] = molecular target: SWI/SNF-related matrix-associated actin-dependent regulator of chromatin subfamily A member 2 (Homo sapiens) (UniProt P51531); test: Inhibition of human partial length SMARCA2 (S1377 to Q1486 residues) expressed in bacterial expression system assessed as residual activity at 500 nM relative to control by BROMOscan assay
[28] = molecular target: Histone acetyltransferase KAT2A (Homo sapiens) (UniProt Q92830); test: Inhibition of human partial length GCN5L2 (E726 to K837 residues) expressed in bacterial expression system assessed as residual activity at 500 nM relative to control by BROMOscan assay

Sequence of Bromodomain-containing protein 3 (Homo sapiens) (Q15059 2-726 limits assumed): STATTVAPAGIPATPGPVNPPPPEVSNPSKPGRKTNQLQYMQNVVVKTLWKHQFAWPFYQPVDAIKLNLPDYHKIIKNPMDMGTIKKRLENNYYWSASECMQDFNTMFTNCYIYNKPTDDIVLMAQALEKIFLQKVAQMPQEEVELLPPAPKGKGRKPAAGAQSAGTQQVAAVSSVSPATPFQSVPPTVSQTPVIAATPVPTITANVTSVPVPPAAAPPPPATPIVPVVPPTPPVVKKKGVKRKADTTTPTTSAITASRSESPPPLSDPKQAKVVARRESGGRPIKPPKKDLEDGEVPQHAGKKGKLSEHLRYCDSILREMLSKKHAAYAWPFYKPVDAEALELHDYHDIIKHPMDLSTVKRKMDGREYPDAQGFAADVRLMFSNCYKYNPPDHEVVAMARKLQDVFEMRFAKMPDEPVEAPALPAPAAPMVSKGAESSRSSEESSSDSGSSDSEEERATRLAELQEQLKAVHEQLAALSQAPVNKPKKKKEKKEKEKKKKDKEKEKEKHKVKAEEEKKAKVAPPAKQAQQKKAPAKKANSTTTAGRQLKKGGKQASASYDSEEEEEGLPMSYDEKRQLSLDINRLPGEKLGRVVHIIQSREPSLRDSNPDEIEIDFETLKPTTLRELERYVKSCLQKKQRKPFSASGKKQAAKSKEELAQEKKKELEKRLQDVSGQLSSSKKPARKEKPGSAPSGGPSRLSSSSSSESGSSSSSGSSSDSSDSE
Sequence of SWI/SNF-related matrix-associated actin-dependent regulator of chromatin subfamily A member 2 (Homo sapiens) (P51531 whole entry, the tested form may be a part): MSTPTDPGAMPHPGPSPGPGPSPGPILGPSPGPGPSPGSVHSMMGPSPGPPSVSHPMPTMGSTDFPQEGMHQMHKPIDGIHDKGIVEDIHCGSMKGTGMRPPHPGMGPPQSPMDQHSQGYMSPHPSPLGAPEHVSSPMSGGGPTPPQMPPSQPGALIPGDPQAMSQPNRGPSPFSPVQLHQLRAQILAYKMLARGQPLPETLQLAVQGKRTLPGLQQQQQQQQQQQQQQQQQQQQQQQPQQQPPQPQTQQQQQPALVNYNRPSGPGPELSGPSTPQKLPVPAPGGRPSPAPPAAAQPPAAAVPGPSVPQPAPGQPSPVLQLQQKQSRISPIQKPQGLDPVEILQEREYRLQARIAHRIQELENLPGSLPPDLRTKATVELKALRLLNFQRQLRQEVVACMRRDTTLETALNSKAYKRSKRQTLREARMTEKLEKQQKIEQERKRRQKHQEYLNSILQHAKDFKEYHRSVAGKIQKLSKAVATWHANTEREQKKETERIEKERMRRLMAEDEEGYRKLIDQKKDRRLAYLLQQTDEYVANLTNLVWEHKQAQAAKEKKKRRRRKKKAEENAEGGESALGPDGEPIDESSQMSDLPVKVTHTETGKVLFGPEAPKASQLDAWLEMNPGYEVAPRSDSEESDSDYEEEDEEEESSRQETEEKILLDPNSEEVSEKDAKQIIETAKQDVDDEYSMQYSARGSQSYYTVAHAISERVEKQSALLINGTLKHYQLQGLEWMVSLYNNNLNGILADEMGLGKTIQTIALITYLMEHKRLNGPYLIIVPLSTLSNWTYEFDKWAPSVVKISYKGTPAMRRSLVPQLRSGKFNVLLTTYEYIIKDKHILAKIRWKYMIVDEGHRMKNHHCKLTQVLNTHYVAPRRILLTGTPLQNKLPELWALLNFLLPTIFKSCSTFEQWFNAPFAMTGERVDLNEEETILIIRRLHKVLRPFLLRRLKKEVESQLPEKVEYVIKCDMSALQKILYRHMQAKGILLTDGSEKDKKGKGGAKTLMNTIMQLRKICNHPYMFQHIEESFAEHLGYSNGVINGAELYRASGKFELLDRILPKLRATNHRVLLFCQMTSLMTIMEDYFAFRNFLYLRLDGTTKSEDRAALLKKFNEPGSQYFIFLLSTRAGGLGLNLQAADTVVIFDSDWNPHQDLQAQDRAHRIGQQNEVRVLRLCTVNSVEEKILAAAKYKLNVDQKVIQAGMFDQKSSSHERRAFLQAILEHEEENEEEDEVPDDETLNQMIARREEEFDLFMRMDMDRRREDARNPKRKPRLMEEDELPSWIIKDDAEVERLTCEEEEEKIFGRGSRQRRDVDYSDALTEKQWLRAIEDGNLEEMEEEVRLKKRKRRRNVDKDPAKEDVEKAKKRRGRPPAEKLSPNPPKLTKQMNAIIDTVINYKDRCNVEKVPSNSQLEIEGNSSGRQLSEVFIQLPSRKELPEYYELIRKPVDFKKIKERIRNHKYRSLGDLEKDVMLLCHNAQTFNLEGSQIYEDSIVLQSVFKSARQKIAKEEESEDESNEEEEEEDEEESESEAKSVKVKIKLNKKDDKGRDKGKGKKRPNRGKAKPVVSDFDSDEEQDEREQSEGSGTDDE
Sequence of Chromatin remodeling regulator CECR2 (Homo sapiens) (Q9BXF3 whole entry, looked up, the tested form may be a part): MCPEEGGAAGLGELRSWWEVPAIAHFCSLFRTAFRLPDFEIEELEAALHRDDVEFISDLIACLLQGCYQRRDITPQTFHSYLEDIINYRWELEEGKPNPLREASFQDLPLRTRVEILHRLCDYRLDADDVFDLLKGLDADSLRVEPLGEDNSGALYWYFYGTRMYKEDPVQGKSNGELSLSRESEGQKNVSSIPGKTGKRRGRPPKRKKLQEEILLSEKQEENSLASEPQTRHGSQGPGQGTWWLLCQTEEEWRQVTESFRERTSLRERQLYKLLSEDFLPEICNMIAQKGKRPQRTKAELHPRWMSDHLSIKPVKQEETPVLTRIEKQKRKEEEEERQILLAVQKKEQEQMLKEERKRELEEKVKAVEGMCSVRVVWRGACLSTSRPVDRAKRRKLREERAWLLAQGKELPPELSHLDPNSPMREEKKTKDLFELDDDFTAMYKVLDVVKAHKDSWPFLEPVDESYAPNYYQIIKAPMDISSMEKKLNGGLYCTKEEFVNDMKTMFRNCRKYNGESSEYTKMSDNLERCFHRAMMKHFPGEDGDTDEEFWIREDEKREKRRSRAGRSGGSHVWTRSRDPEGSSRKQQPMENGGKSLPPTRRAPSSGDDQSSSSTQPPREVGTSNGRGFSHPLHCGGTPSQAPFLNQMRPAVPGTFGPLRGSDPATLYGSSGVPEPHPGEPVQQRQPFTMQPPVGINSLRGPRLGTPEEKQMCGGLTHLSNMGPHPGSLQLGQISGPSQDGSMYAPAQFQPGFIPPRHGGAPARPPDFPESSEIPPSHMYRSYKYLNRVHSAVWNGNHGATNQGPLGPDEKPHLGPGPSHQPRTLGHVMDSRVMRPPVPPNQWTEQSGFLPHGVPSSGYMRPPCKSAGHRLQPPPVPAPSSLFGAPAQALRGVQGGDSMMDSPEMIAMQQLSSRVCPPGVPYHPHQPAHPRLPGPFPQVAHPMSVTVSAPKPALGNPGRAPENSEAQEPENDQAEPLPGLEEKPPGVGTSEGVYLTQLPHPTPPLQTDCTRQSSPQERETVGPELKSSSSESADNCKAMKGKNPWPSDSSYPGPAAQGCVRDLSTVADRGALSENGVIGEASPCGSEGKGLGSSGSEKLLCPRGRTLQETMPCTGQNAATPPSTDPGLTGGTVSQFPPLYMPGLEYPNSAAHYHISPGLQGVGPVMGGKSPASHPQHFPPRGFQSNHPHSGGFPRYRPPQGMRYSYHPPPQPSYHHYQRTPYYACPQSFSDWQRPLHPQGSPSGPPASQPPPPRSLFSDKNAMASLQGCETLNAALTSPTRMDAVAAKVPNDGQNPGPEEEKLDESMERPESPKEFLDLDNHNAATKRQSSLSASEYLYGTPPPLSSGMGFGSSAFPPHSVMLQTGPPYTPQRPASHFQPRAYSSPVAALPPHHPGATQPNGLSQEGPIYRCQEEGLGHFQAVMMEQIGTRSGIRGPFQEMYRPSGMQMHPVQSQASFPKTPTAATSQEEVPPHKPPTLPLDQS
Sequence of Bromodomain and PHD finger-containing protein 3 (Homo sapiens) (Q9ULD4 whole entry, the tested form may be a part): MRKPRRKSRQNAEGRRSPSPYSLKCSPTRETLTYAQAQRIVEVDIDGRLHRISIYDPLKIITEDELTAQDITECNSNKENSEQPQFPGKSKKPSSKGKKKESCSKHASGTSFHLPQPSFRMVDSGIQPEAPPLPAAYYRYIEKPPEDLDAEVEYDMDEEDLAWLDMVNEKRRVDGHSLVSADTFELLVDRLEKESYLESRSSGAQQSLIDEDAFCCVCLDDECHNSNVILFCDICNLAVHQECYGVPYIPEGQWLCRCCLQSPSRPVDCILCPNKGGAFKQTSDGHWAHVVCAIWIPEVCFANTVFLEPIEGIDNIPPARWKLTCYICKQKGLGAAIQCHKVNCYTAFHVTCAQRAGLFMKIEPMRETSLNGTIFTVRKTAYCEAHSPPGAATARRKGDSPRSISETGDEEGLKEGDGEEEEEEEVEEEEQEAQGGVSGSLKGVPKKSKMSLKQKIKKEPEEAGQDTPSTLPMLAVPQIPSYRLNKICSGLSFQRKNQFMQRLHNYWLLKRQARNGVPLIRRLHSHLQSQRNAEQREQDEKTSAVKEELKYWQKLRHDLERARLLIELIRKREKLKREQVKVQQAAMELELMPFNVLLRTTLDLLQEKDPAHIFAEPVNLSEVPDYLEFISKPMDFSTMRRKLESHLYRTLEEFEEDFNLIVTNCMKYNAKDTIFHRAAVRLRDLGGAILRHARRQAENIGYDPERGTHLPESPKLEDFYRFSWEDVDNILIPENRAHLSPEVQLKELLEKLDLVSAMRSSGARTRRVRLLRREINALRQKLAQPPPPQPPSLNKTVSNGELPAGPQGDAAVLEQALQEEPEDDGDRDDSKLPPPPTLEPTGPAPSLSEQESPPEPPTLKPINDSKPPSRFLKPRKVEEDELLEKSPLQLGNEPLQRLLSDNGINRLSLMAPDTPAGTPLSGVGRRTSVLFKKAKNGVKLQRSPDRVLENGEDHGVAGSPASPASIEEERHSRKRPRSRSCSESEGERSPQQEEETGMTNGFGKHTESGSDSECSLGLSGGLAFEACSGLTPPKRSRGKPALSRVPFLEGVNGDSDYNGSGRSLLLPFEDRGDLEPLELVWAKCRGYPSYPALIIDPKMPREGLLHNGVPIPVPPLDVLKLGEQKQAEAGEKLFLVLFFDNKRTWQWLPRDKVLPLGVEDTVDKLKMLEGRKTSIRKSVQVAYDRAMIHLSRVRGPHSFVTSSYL

- remaining at 0.5 h [1]: 5%
- Activity [2]: 80%
- Activity [4]: 85%
- Activity [6]: 17%
- Activity [7]: 100%
- Activity [8]: 96%
- Activity [9]: 19%
- Activity [11]: 19%
- Activity [12]: 30%
- t1/2 (Rattus norvegicus [13]): 3 h
- Activity [14]: 87%
- Activity [15]: 83%
- inhibition [16]: Dose-dependent effect
- Cmax (Rattus norvegicus [17]): 4600 ng/mL
- Activity [19]: 84%
- Activity [20]: 88%
- Kd [22]: 27 nM
- Activity [23]: 93%
- remaining at 0.5 h [25]: 92%
- Activity [26]: 61%
- Activity [27]: 100%
- Activity [28]: 100%
Compound: Cc1nnc2c(Nc3cccc(CNC(=O)C(C)C)c3)nc3ccccc3n12
- Activity [3]: 5%
- Activity [5]: 5%
- Activity [10]: 89%
- Activity [18]: 2%
- Activity [21]: 88%
- IC50 [24]: 2500 nM

— ChEMBL document CHEMBL4043246, “Discovery of novel [1,2,4]triazolo[4,3-a]quinoxaline aminophenyl derivatives as BET inhibitors for cancer treatment” (Bioorg Med Chem Lett, 2017)
